The nature of series [1]: Inhibition of Escherichia coli N-terminal His-tagged FabH expressed in Escherichia coli BL21(DE3) using holo-acyl carrier protein as substrate preincubated for 1 min followed by acetyl-CoA addition measured after 25 mins by liquid scintillation counting analysis. The essentials:
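His-tagged FabH purified by Ni–NTA. Reaction: 1 nM FabH, […], 20 mM sodium phosphate pH 7.0, 0.5 mM DTT, 0.25 mM MgCl₂, 1 min preincubation. Started with 25 μM acetyl-CoA plus 0.75 μCi [³H]acetyl-CoA for 25 min. Stopped with cold TCA, protein pellet counted by liquid scintillation. Inhibitors from DMSO stock, final DMSO ≤2%; IC50 determined.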

Series [2] can be described thus: Cytotoxicity against human macrophages after 24 hrs by MTT assay. The format is cell-based, Macrophage. In short, it runs like this: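 Human macrophages in DMEM with 10% FBS and antimycotic, 1.8×10^4 cells/well. Compounds at 160, 40, 10, 2.5, 0.25 μg/mL in 10% DMSO, 24 h at 37 °C under 5% CO₂. Then MTT for 4 h, formazan dissolved in DMSO, absorbance difference 570/630 nm as viability. CC50 by curve fitting; untreated cells as negative control.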
(In general: Tetrazolium dyes change colour on reduction, which living cells bring about.)

The subject of another series is Escherichia coli. Description: Antibacterial activity against Escherichia coli ATCC 35218 after 24 hrs by MTT assay. Format: functional. Particulars: ATCC 35218, 24 h. In short, it runs like this: (§1)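 Broth microdilution in sterile liquid MH medium; compounds from 1 mg/mL DMSO stock, serially diluted. Inoculum about 10^5 cfu/mL, 37 °C for 24 h. MIC read visually, then MTT (2 mg/mL in PBS pH 7.4) added for 4–5 h at room temperature. Dye extracted with acidified isopropanol for 12 h, OD at 550 nm.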

A further series concerns Pseudomonas aeruginosa. Description: Antibacterial activity against Pseudomonas aeruginosa ATCC 13525 after 24 hrs by MTT assay. The format is functional. Particulars: ATCC 13525, 24 h. In short, it runs like this: as §1
The test system of the next series is Bacillus spizizenii. Description: Antibacterial activity against Bacillus subtilis ATCC 6633 after 24 hrs by MTT assay. The format is functional. Conditions: ATCC 6633, 24 h. The essentials: as §1
The subject of the next series is Staphylococcus aureus. Description: Antibacterial activity against Staphylococcus aureus ATCC 6538 after 24 hrs by MTT assay. Format: functional. Particulars: ATCC 6538, 24 h. In short, it runs like this:
as §1

Structures are written as SMILES. In brackets after ≈: the same amount, converted by molar mass. A value given as a limit tells only on which side of the number the result lay.

In the case of `O=C(Cc1ccc(Cl)cc1)Nc1nc(-c2ccc(Br)cc2)cs1`, in series [1], the midpoint of inhibition, the IC50, lay at 34.7 µM and the pIC50 is 4.46. Also, the cytotoxic concentration (CC50) at 24 h in series [2] is 286 µM.

In series [1], `O=C(Cc1ccc(Br)cc1)Nc1nc(-c2ccc(Br)cc2)cs1` displayed a half-inhibitory concentration (IC50) of 48.1 µM and a pIC50 of 4.32. The CC50 at 24 h in series [2] stood at 315 µM.

Regarding `O=C(Cc1cccc(Cl)c1)Nc1nc(-c2ccc(Br)cc2)cs1`, the figures for the minimum inhibitory concentration (MIC) against Escherichia coli and with Pseudomonas aeruginosa were 6.25 µg/mL (≈ 15.3 µM) and 12.5 µg/mL (≈ 30.7 µM), respectively. Besides, half-maximal inhibition in series [1] (IC50) was put at 9.3 µM. For the same compound, in series [1], the pIC50 is reported as 5.27. In series [2], this compound gave a half-maximal cytotoxic concentration (CC50) at 24 h of 194 µM.

With `O=C(Cc1cccc(Br)c1)Nc1nc(-c2ccc(Br)cc2)cs1`, the minimal inhibitory concentration (MIC) with Bacillus spizizenii is 1.56 µg/mL (≈ 3.45 µM); in the series on Escherichia coli it was 1.56 µg/mL (≈ 3.45 µM); with Pseudomonas aeruginosa, 3.13 µg/mL (≈ 6.92 µM). The same compound showed an IC50 in series [1] of 5.8 µM. The same compound yielded a pIC50 in series [1] of 5.01. Also, it took 220 µM to reach half-maximal cytotoxicity in series [2] (CC50 at 24 h).

In the case of `COc1cccc(CC(=O)Nc2nc(-c3ccc(Br)cc3)cs2)c1`, the minimum inhibitory concentration (MIC) with Staphylococcus aureus came out at 3.13 µg/mL (≈ 7.76 µM); against Bacillus spizizenii, 6.25 µg/mL (≈ 15.5 µM); with Escherichia coli, 12.5 µg/mL (≈ 31 µM); with Pseudomonas aeruginosa it was 3.13 µg/mL (≈ 7.76 µM). This compound gave a 50% inhibitory concentration (IC50) in series [1] of 6.6 µM. In series [1], this compound had a pIC50 of 5.25. Also, in series [2], the half-maximal cytotoxic concentration (CC50) at 24 h was 192 µM.

On to `O=C(Nc1nc(-c2ccc(Br)cc2)cs1)c1ccccc1`, for which, in series [1], the 50% inhibitory concentration (IC50) was > 100 µM.

In series [1], `O=C(Cc1cccc(Cl)c1)Nc1nc(-c2ccccc2)cs1` had a 50% inhibitory concentration (IC50) of 12.3 µM and a pIC50 of 4.91. This compound also had a 50% cytotoxic concentration (CC50) at 24 h in series [2] of 264 µM.

In series [1], `O=C(Cc1cccc(Br)c1)Nc1nc(-c2ccccc2)cs1` displayed an IC50 of 26.9 µM and a negative-log IC50 (pIC50) of 4.57. In addition, in series [2], the CC50 at 24 h came to 257 µM.

In the series on Pseudomonas aeruginosa, `COc1cccc(CC(=O)Nc2nc(-c3ccccc3)cs2)c1` came in with a minimum inhibitory concentration (MIC) of 25 µg/mL (≈ 77.1 µM).

In series [1], `O=C(Cc1ccc(F)cc1)Nc1nc(-c2ccc(Br)cc2)cs1` registered a concentration for half-maximal inhibition (IC50) of 29.3 µM and a pIC50 of 4.53. Besides, the midpoint of cytotoxicity in series [2], the CC50 at 24 h, lay at 264 µM.

As to `O=C(Cc1ccc(F)cc1)Nc1nc(-c2ccccc2)cs1`, in series [1], the IC50 came out at 38.4 µM and the pIC50 came to 4.42. This compound also gave a CC50 at 24 h in series [2] of 318 µM.

`O=C(Cc1ccc(Cl)cc1)Nc1nc(-c2ccccc2)cs1`: in series [1], inhibition was half-maximal at 41.8 µM (IC50) and the pIC50 is reported as 4.38. The compound further gave a half-maximal cytotoxic concentration (CC50) at 24 h in series [2] of 357 µM.

For the compound `CCOc1cccc(CC(=O)Nc2nc(-c3ccc(Br)cc3)cs2)c1`, the MIC in the series on Staphylococcus aureus was > 100 µg/mL; in the series with Bacillus spizizenii, 50 µg/mL (≈ 120 µM); in the series on Escherichia coli, 50 µg/mL (≈ 120 µM); in the series with Pseudomonas aeruginosa it was 25 µg/mL (≈ 59.9 µM).

As for `CCOc1cccc(CC(=O)Nc2nc(-c3ccccc3)cs2)c1`, the MIC with Staphylococcus aureus is > 100 µg/mL; with Bacillus spizizenii, > 100 µg/mL; against Escherichia coli, 50 µg/mL (≈ 148 µM); against Pseudomonas aeruginosa, 50 µg/mL (≈ 148 µM).

In the case of `O=C(Nc1nc(-c2ccccc2)cs1)c1ccccc1`, the IC50 in series [1] is > 100 µM.

Turning to `CC1(C)S[C@@H]2[C@H](NC(=O)Cc3ccccc3)C(=O)N2[C@H]1C(=O)O` [PENICILLIN G], it took 4.9 µM to reach half-maximal inhibition in series [1] (IC50). Further, in series [2], the CC50 at 24 h worked out at 229 µM.

In general, IC50 refers to the concentration at which inhibition is half-maximal. One may read the pIC50 as the negative decadic logarithm of the IC50, by convention in mol/L. Broadly, the CC50 is the concentration that lowers cell viability or growth by half. Read a low CC50 as greater toxicity to the cells. As a reminder, the MIC is the smallest concentration in the dilution series that meets the test's criterion for growth inhibition.
